Measurements from different studies.
Protocols differ between the studies behind these lines. pIC50: −log10 of the molar value.
Cell line: MCF7
Effect on: cell growth or viability

SMILES | assay | conditions | measurement | result
CC1(C)CC[C@]2(C)CC[C@]3(C)C(=CC[C@@H]4[C@@]5(C)CC[C@H](O)C(C)(C)[C@@H]5CC[C@]43C)[C@@H]2C1 | WST-1 | 48 h | pIC50 | 4.20
COc1cccc(-c2nc3ccccc3[nH]2)c1 | MTT | 48 h | pIC50 | 4.29
COC(=O)c1ccc(-n2nc(SC)nc2N)cc1 | MTT |  | pIC50 | 4.63
O=C1NC(c2ccccc2)(c2ccccc2)C(=O)N1Cc1cn(-c2c3ccccc3nc3ccccc23)nn1 | MTT |  | pIC50 | 4.37
CS(=O)(=O)c1ccc(-n2cc(/C=N/N=c3\[nH]c(-c4ccc(Br)cc4)cs3)c(-c3ccc(Br)cc3)n2)cc1 | MTT | 48 h | pIC50 | 4.78
COc1ccc(O)c(/C=N/c2nc(Oc3ccccc3)nn2-c2ccc(C(=O)O)cc2)c1 | MTT |  | pIC50 | 4.56
Oc1cccc(-c2ccc3ncnc(Nc4cccc(C(F)(F)F)c4)c3c2)c1 | MTT | 24 h | pIC50 | 4.74
COc1cc2ncnc(Nc3ccc(F)c(Cl)c3)c2cc1NC(=O)N/N=C/CN1CCCCC1 | MTT | 72 h | pIC50 | 5.19
O=C(/N=c1\scc(-c2ccccc2)n1C1CCCCC1)c1ccc2ccccc2c1 |  | 48 h | pIC50 | 4.76
COc1ccc(-c2nc3ccccc3n2Cc2ccccc2)cc1OC | MTT |  | pIC50 | 4.65
Clc1ccc(C[n+]2cn(CCc3ccccc3)c3ccccc32)cc1 | MTT | 72 h | pIC50 | 4.89
COCO[C@H]1C[C@H]2OC(C)(C)OC[C@]23[C@@H]2[C@@H](CC[C@]3(O)C1)[C@@]1(OCOC)CC[C@H](CO)[C@@]1(C)C[C@H]2OCOC | resazurin | 72 h | pIC50 | < 4.00
CSc1ccc(-c2nc3ccc(C)cc3[nH]2)cc1 | MTT | 48 h | pIC50 | 4.35
CN1CCN(CCn2cccc2/C=N/NC(=O)Nc2cc3c(Nc4ccc(F)c(Cl)c4)ncnc3cc2O[C@H]2CCOC2)CC1 | MTT | 72 h | pIC50 | 5.62
COc1cccc2c1C(=O)c1c(O)c3c(c(O)c1C2=O)C[C@@](O)(C(=O)CO)C[C@@H]3O[C@H]1C[C@H](N)[C@H](O)[C@H](C)O1 | MTT | 48 h | IC50 | 0.964 µg/mL
COc1ccc(S(=O)(=O)NN=Cc2cn(CCN3CCOCC3)c3ccccc23)cc1 | MTT | 48 h | pIC50 | 4.20
C[C@H]1[C@@H](O)O[C@@H]2O[C@@]3(C)CC[C@H]4[C@H](C)CC[C@@H]1[C@@]24OO3 | CCK-8 | 48 h | pIC50 | < 4.30
O=C(NC(=S)Nc1ccc([N+](=O)[O-])cc1)c1ccc2ccccc2c1 |  | 48 h | pIC50 | 5.11
C=CCn1c(-c2ccc(OC)c(OC)c2)nc2ccccc21 | MTT |  | pIC50 | 4.43
Oc1ccc(-c2csc(Nc3ccc4c(O)ncnc4c3)n2)cc1 | MTT |  | pIC50 | 5.13
Cc1ccc2nc(-c3ccc(Cl)cc3)[nH]c2c1 | MTT | 48 h | pIC50 | 4.59
CCN(CC)CCn1cccc1/C=N/NC(=O)Nc1cc2c(Nc3ccc(F)c(Cl)c3)ncnc2cc1O[C@H]1CCOC1 | MTT | 72 h | pIC50 | 5.89
O=Cc1ccc(-c2ccc3ncnc(Nc4cccc(C(F)(F)F)c4)c3c2)cc1 | MTT | 24 h | pIC50 | 4.81
Fc1ccc(-c2nc3ccccc3[nH]2)cc1 | MTT | 48 h | pIC50 | 4.17
